Test results: ChEMBL document CHEMBL1127345, “Synthesis, binding properties, and 18F labeling of fluorocarazolol, a high-affinity beta-adrenergic receptor antagonist” (J Med Chem, 1994)

Experiments:
[1] = test system: Mus musculus; experiment: The in vivo tissue distribution of mouse lung with Propranolol administration after 120 min, value was fractional dose per fractional body weight of the organ; type: ADME, organism-based; settings: 2 h
Outline: (§1)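 Male CF-1 mice (25–30 g) anaesthetised with 2 mg sodium pentobarbital ip; blocked group given 0.1 mL of […] propranolol iv via tail vein (200 μg, 6.6 mg/kg), tracer 30 min later. 0.1 mL of 1–2 mCi/mL [18F]-labelled enantiomer iv via tail vein; killed by cervical dislocation, organs weighed and counted against weighed standards. %ID/g × body weight/100 gives unitless uptake; five mice per point (heart, blood, lung, kidney, liver, bone); mean ± SD.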

[2] = test system: Mus musculus; experiment: The in vivo tissue distribution of mouse liver with Propranolol administration after 90 min, value was fractional dose per fractional body weight of the organ; type: ADME, organism-based; settings: 1.5 h
Outline: (§2)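 Male CF-1 mice (25–30 g), given 2 mg sodium pentobarbital ip 30 min before tracer. Blocked groups received propranolol iv by tail vein, 0.1 mL of 1 mg/mL. About 30 min later, 0.1 mL of [18F]tracer (1–2 mCi/mL) was injected by tail vein. Mice were killed by cervical dislocation at set times, and organs were weighed and counted. Uptake is %ID/g × body weight/100, average ± SD; n=5 for heart, brain, blood, lung, kidney, liver and bone.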

[3] = test system: Mus musculus; experiment: The in vivo tissue distribution of mouse brain with Propranolol administration after 10 min, value was fractional dose per fractional body weight of the organ; type: ADME, organism-based
Outline: (§3)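 Male CF-1 mice (25–30 g), anesthetised with 2 mg sodium pentobarbital ip 30 min before tracer. Where blocked, propranolol iv via tail vein (0.1 mL of […]; […]) about 30 min before tracer. Tracer given by tail vein, 0.1 mL at 1–2 mCi/mL. Mice killed by cervical dislocation at set times, organs weighed and counted. %ID/g × body weight/100 gives unitless uptake. Heart, brain, blood, lung, kidney, liver and bone n=5; average ± SD.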

[4] = test system: Mus musculus; experiment: The in vivo tissue distribution of mouse brain with Propranolol administration after 20 min, value was fractional dose per fractional body weight of the organ; type: ADME, organism-based; outline: as §3
[5] = test system: Mus musculus; experiment: The in vivo tissue distribution of mouse heart with Propranolol preadministration in 120 min, value was fractional dose per fractional body weight of the organ; type: ADME, organism-based; settings: 2 h; outline: as §1
[6] = test system: Mus musculus; experiment: The in vivo tissue distribution of mouse brain with Propranolol administration after 180 min, value was fractional dose per fractional body weight of the organ; type: ADME, organism-based; settings: 3 h; outline: as §2
[7] = test system: Mus musculus; experiment: The in vivo tissue distribution of mouse lung without Propranolol preadministration in 60 min, value was fractional dose per fractional body weight of the organ; settings: 1 h
[8] = test system: Mus musculus; experiment: The in vivo tissue distribution of mouse lung without Propranolol preadministration in 120 min, value was fractional dose per fractional body weight of the organ; settings: 2 h
[9] = test system: Mus musculus; experiment: The in vivo tissue distribution of mouse brain without Propranolol preadministration in 180 min, value was fractional dose per fractional body weight of the organ; settings: 3 h
[10] = test system: Mus musculus; experiment: The in vivo tissue distribution of mouse lung with Propranolol administration after 60 min, value was fractional dose per fractional body weight of the organ; type: ADME, organism-based; settings: 1 h; outline: as §3
[11] = test system: Mus musculus; experiment: The in vivo tissue distribution of mouse kidney without Propranolol preadministration in 90 min, value was fractional dose per fractional body weight of the organ; settings: 1.5 h
[12] = test system: Mus musculus; experiment: The in vivo tissue distribution of mouse bone with Propranolol administration after 20 min, value was fractional dose per fractional body weight of the organ; type: ADME, organism-based, Bone element; outline: as §1
[13] = test system: Mus musculus; experiment: The in vivo tissue distribution of mouse heart without Propranolol preadministration in 20 min, value was fractional dose per fractional body weight of the organ
[14] = test system: Mus musculus; experiment: The in vivo tissue distribution of mouse bone without Propranolol preadministration in 10 min, value was fractional dose per fractional body weight of the organ
[15] = test system: Mus musculus; experiment: The in vivo tissue distribution of mouse liver without Propranolol preadministration in 40 min, value was fractional dose per fractional body weight of the organ
[16] = test system: Mus musculus; experiment: The in vivo tissue distribution of mouse bone without Propranolol preadministration in 180 min, value was fractional dose per fractional body weight of the organ; settings: 3 h
[17] = test system: Mus musculus; experiment: The in vivo tissue distribution of mouse heart with Propranolol administration after 180 min, value was fractional dose per fractional body weight of the organ; type: ADME, organism-based; settings: 3 h; outline: as §2
[18] = test system: Mus musculus; experiment: The in vivo tissue distribution of mouse kidney with Propranolol administration after 40 min, value was fractional dose per fractional body weight of the organ; type: ADME, organism-based; outline: as §2
[19] = test system: Mus musculus; experiment: The in vivo tissue distribution of mouse blood with Propranolol administration after 10 min, value was fractional dose per fractional body weight of the organ; type: ADME, organism-based; outline: as §3
[20] = test system: Mus musculus; experiment: The in vivo tissue distribution of mouse brain with Propranolol administration after 90 min, value was fractional dose per fractional body weight of the organ; type: ADME, organism-based; settings: 1.5 h; outline: as §3
[21] = test system: Mus musculus; experiment: The in vivo tissue distribution of mouse blood without Propranolol preadministration in 180 min, value was fractional dose per fractional body weight of the organ; settings: 3 h
[22] = test system: Mus musculus; experiment: The in vivo tissue distribution of mouse blood with Propranolol preadministration in 120 min, value was fractional dose per fractional body weight of the organ; type: ADME, organism-based; settings: 2 h; outline: as §1
[23] = test system: Mus musculus; experiment: The in vivo tissue distribution of mouse lung with Propranolol administration after 10 min, value was fractional dose per fractional body weight of the organ; type: ADME, organism-based; outline: as §2
[24] = test system: Mus musculus; experiment: The in vivo tissue distribution of mouse liver with Propranolol administration after 120 min, value was fractional dose per fractional body weight of the organ; type: ADME, organism-based; settings: 2 h; outline: as §3
[25] = test system: Mus musculus; experiment: The in vivo tissue distribution of mouse blood with Propranolol administration after 40 min, value was fractional dose per fractional body weight of the organ; type: ADME, organism-based; outline: as §3
[26] = test system: Mus musculus; experiment: The in vivo tissue distribution of mouse liver without Propranolol preadministration in 60 min, value was fractional dose per fractional body weight of the organ; settings: 1 h
[27] = test system: Mus musculus; experiment: The in vivo tissue distribution of mouse blood with Propranolol administration after 20 min, value was fractional dose per fractional body weight of the organ; type: ADME, organism-based; outline: as §3
[28] = test system: Mus musculus; experiment: The in vivo tissue distribution of mouse blood with Propranolol administration after 90 min, value was fractional dose per fractional body weight of the organ; type: ADME, organism-based; settings: 1.5 h; outline: as §1
[29] = test system: Mus musculus; experiment: The in vivo tissue distribution of mouse lung with Propranolol administration after 90 min, value was fractional dose per fractional body weight of the organ; type: ADME, organism-based; settings: 1.5 h; outline: as §1
[30] = test system: Mus musculus; experiment: The in vivo tissue distribution of mouse brain without Propranolol preadministration in 40 min, value was fractional dose per fractional body weight of the organ
[31] = test system: Mus musculus; experiment: The in vivo tissue distribution of mouse kidney without Propranolol preadministration in 60 min, value was fractional dose per fractional body weight of the organ; settings: 1 h
[32] = test system: Mus musculus; experiment: The in vivo tissue distribution of mouse bone with Propranolol administration after 120 min, value was fractional dose per fractional body weight of the organ; type: ADME, organism-based, Bone element; settings: 2 h; outline: as §2
[33] = test system: Mus musculus; experiment: The in vivo tissue distribution of mouse lung without Propranolol preadministration in 90 min, value was fractional dose per fractional body weight of the organ; settings: 1.5 h

| SMILES | Dose/organ [1] | Dose/organ [2] | Dose/organ [3] | Dose/organ [4] | Dose/organ [5] | Dose/organ [6] | Dose/organ [7] | Dose/organ [8] | Dose/organ [9] | Dose/organ [10] | Dose/organ [11] | Dose/organ [12] | Dose/organ [13] | Dose/organ [14] | Dose/organ [15] | Dose/organ [16] | Dose/organ [17] | Dose/organ [18] | Dose/organ [19] | Dose/organ [20] | other results |
| --- | --- | --- | --- | --- | --- | --- | --- | --- | --- | --- | --- | --- | --- | --- | --- | --- | --- | --- | --- | --- | --- |
| CC(C[18F])NC[C@H](O)COc1cccc2[nH]c3ccccc3c12 (stereo partly specified) | 0.52 | 1.39 | 1.23 | 0.78 | 0.45 | 0.09 | 5.34 | 4.82 | 0.67 | 1.1 | 1.33 | 0.86 | 0.91 | 0.65 | 1.7 | 1.9 | 0.15 | 1.64 | 0.39 | 0.38 | Dose/organ [21]: 0.43; Dose/organ [22]: 0.52; Dose/organ [23]: 5; Dose/organ [24]: 0.66; Dose/organ [25]: 0.35; Dose/organ [26]: 1.32; Dose/organ [27]: 0.43; Dose/organ [28]: 0.34; Dose/organ [29]: 1.06; Dose/organ [30]: 1.09; Dose/organ [31]: 1.39; Dose/organ [32]: 1.42; Dose/organ [33]: 5.88 |
| CC(C[18F])NC[C@@H](O)COc1cccc2[nH]c3ccccc3c12 (stereo partly specified) | 0.45 | 1.17 | 1.04 | 1.22 | 0.28 | 0.06 | 2.39 | 1.29 | 0.08 | 1.23 | 1.5 | 0.77 | 0.81 | 0.67 | 3 | 1.25 | 0.1 | 2.7 | 0.92 | 0.42 | Dose/organ [21]: 0.17; Dose/organ [22]: 0.24; Dose/organ [23]: 5.23; Dose/organ [24]: 0.94; Dose/organ [25]: 0.57; Dose/organ [26]: 2.56; Dose/organ [27]: 0.57; Dose/organ [28]: 0.47; Dose/organ [29]: 1.03; Dose/organ [30]: 0.73; Dose/organ [31]: 2.63; Dose/organ [32]: 1.98; Dose/organ [33]: 1.55 |
